Insulin prom inh: TRM-6 insulin promoter activity inhibition. TRM-6 cells (human fetal islet line), insulin promoter-eGFP reporter, imaging; reporter expression induced with tamoxifen. inhibition, % at 2 µM. hit rate 0.9% among 130,000. AID 1273;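 active = inhibition above the mean plus 3 SD, with well images judged a real hit on visual review, cut at about 60% in these data, passing the limit was not always enough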
Dynein transport: dynein cargo transport inhibition; 3617.4 mouse cells, GR-EGFP nuclear translocation imaging; test concentration mostly 20 µM; stimulated with dexamethasone, 1 µM; hits give low values; z-score, hits read low; hit rate 0.47% among 220,000; AID 1381;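 active = plate z-score of nuclear minus cytoplasmic receptor signal below a set negative limit, without overly bright fluorescence or cell loss, cut at about -3.5 in these data, passing the limit was not always enough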;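 note: z-score of nuclear minus cytoplasmic ring GR-EGFP intensity difference per well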
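Also added – dexamethasone, 1.0 µM final · Buffer or medium – tet-free, stripped-serum medium · Schedule – induction 48 h, compound 1 h, agonist 30 min · Detection – formaldehyde fixation, Hoechst nuclear stain, 10x automated fluorescence imaging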
Ins promoter up: MIN6 insulin promoter up-regulation; hit rate 0.3% among 190,000; z-score at 5 µM; MIN6 insulin promoter-GFP reporter, high-content imaging; hits give high values;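 active = z-score above 3 at 5 µM with at least 500 cells counted in the well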
HSV augment: HSV replication enhancement; HSV replication augmentation in cells, fold increase; maximum fold increase; hit rate 0.005% among 220,000; AID 1956; in the data active = maximum fold increase above about 1.5; tested in PC3 cells
Autophagy HCS: autophagy modulation, high-content screen; hit rate 0.98% among 190,000; MEF GFP-LC3 puncta imaging; test concentration mostly 10 µM; calls only at 10 µM (by protocol);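 active = percentage of spot-positive cells more than 3 SD above its plate mean, without a fluorescence outlier flag or 80% toxicity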
Furin inhibitor: inhibitors of human furin | hit rate 0.061% among 220,000 | inhibition, % at 20 µM or 30 µM | purified furin, fluorogenic substrate cleavage; in the data active = inhibition above about 25%
Target sequence (P09958 108-714 limits assumed): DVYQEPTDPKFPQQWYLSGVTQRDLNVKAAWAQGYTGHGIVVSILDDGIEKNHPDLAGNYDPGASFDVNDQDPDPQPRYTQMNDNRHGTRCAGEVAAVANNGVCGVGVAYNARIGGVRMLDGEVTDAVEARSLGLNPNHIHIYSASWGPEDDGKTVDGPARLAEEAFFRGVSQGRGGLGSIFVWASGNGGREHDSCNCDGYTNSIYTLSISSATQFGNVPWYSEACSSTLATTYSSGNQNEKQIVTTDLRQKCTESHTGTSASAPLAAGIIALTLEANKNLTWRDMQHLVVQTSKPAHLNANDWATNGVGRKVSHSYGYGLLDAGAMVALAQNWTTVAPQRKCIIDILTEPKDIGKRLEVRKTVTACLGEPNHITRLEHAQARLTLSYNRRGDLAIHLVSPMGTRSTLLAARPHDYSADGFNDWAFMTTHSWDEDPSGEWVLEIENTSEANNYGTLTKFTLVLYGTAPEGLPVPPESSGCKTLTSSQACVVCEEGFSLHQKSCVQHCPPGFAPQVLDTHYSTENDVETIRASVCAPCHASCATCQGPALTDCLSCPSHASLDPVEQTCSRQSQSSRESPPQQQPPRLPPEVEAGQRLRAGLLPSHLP
Hits are given with their value. In the library only some 2% were active in any assay of this set; here they are far more common.

What do the screens show for `CC(=C\c1ccccc1)/C=C1/SC(=S)N(CCC(=O)Nc2ccccn2)C1=O`?
Insulin prom inh: inactive; Dynein transport: inactive; Ins promoter up: inactive; HSV augment: inactive; Autophagy HCS: active; Furin inhibitor: inactive

How did COCCn1c(SCC(=O)c2ccc(F)cc2)nnc1C(C)C do in these assays?
Dynein transport: inactive; Ins promoter up: inactive; HSV augment: inactive; Autophagy HCS: active; Furin inhibitor: inactive

What do the screens show for `COC(=O)Nc1ccc(=O)n(Cc2c(Cl)cccc2Cl)c1`?
Insulin prom inh: inactive; Dynein transport: inactive; HSV augment: inactive; Autophagy HCS: inactive; Furin inhibitor: inactive

What do the screens show for `COc1ccc(Cn2c(=O)[nH]c3cc(C(=O)NC4CCCC4)ccc3c2=O)cc1`?
Dynein transport: inactive; HSV augment: inactive; Autophagy HCS: active; Furin inhibitor: inactive

What do the screens show for `Nc1ccc(C(=O)N/N=C\C=C\c2ccc([N+](=O)[O-])cc2)cc1`?
Dynein transport: inactive; Ins promoter up: inactive; HSV augment: inactive; Autophagy HCS: active; Furin inhibitor: inactive

What do the screens show for `Cc1ccc(O)c(CC(C)C)n1`?
Insulin prom inh: 84; Dynein transport: inactive; Ins promoter up: inactive; HSV augment: inactive; Autophagy HCS: inactive; Furin inhibitor: inactive

How did Cc1ccccc1C(=O)c1cccn1CC(=O)NCCN1CCN(c2cccc(C)c2C)CC1 do in these assays?
Insulin prom inh: inactive; Dynein transport: inactive; Ins promoter up: inactive; HSV augment: inactive; Autophagy HCS: active; Furin inhibitor: inactive

What do the screens show for `O=C(CN1CCN(c2ccccc2)CC1)Nc1ccccc1Cl`?
Insulin prom inh: inactive; Dynein transport: inactive; Ins promoter up: inactive; HSV augment: inactive; Autophagy HCS: inactive; Furin inhibitor: inactive

How did COc1ccc(Oc2cc(C(F)(F)F)nc(N(C)C)n2)cc1 do in these assays?
Dynein transport: inactive; Ins promoter up: inactive; HSV augment: inactive; Autophagy HCS: inactive; Furin inhibitor: inactive

What do the screens show for `CCCCCN1C=CC=C/C1=C\C=C(C#N)C#N`?
Dynein transport: inactive; Ins promoter up: inactive; HSV augment: inconclusive; Furin inhibitor: inactive

Results for CC1(C)CC(=O)C(CC2=C(O)CC(C)(C)CC2=O)=C(O)C1 ?
Insulin prom inh: inactive; Dynein transport: inactive; Ins promoter up: inactive; HSV augment: inactive; Autophagy HCS: active; Furin inhibitor: inactive

How did CCCCn1c(=O)nc2n(-c3ccc(Cl)cc3)c3ccccc3cc-2c1=O do in these assays?
Insulin prom inh: inactive; Dynein transport: inactive; Ins promoter up: inactive; HSV augment: inactive; Autophagy HCS: inactive; Furin inhibitor: inactive

How did COc1ccccc1NC(=O)CSc1nnc(-c2ccc(NC(C)=O)cc2)n1C do in these assays?
Insulin prom inh: inactive; Dynein transport: inactive; Ins promoter up: inactive; HSV augment: inactive; Autophagy HCS: active; Furin inhibitor: inactive

How did CC1(C(=O)Nc2c(F)c(F)c(F)c(F)c2F)CC1(Br)Br (stereo not given) do in these assays?
Dynein transport: inactive; Ins promoter up: inactive; HSV augment: inactive; Furin inhibitor: inactive

What do the screens show for `CCCN1C(=O)c2cc(C(=O)Nc3ccc(OC)cc3OC)ccc2C1Nc1ccc(OC)cc1OC` (stereo not given)?
Dynein transport: inactive; Ins promoter up: inactive; HSV augment: inactive; Autophagy HCS: inactive; Furin inhibitor: inactive

What do the screens show for `COc1ccc(C(CNc2ccc(S(=O)(=O)N3CCCC3)cc2[N+](=O)[O-])N2CCCC2)cc1` (stereo not given)?
Insulin prom inh: inactive; Dynein transport: inactive; Ins promoter up: inactive; HSV augment: inactive; Autophagy HCS: active; Furin inhibitor: inactive

How did CCNc1nc(Oc2ccc(=O)[nH]n2)nc(N2CCOCC2)n1 do in these assays?
Insulin prom inh: 75.0; Dynein transport: inactive; HSV augment: inactive; Autophagy HCS: inactive; Furin inhibitor: inactive

How did COc1ccc(NC(=O)CSc2nncn2C)cc1OC do in these assays?
Dynein transport: inactive; Ins promoter up: inactive; HSV augment: inactive; Autophagy HCS: inactive; Furin inhibitor: 27

Results for CC(=O)Nc1nc(SCC(=O)Nc2nnc(C)s2)[nH]c(=O)c1NC(=O)c1cccs1 ?
Dynein transport: inactive; Ins promoter up: inactive; HSV augment: inactive; Autophagy HCS: inactive; Furin inhibitor: inactive

How did C/C(=N\NC(=O)c1c(-c2ccccc2Cl)noc1C)c1cccc(NC(=O)C(C)C)c1 do in these assays?
Insulin prom inh: inactive; Dynein transport: inactive; Ins promoter up: inactive; HSV augment: inactive; Autophagy HCS: inactive; Furin inhibitor: inactive

How did CCCCn1c(CN(C)Cc2ccccc2)nc2c1c(=O)n(C)c(=O)n2C do in these assays?
Insulin prom inh: 71.4; Dynein transport: inactive; Ins promoter up: inactive; HSV augment: inactive; Autophagy HCS: inactive; Furin inhibitor: inactive

How did CCOC(=O)CSc1nc(=O)n2cccc(C)c2n1 do in these assays?
Dynein transport: inactive; Ins promoter up: inactive; HSV augment: inactive; Autophagy HCS: active; Furin inhibitor: inactive

How did CCN(c1ccccc1)S(=O)(=O)c1cc(C(=O)Oc2ccc3c(C)cc(=O)oc3c2)ccc1C do in these assays?
Insulin prom inh: inactive; Dynein transport: inactive; Ins promoter up: inactive; HSV augment: inactive; Autophagy HCS: inactive; Furin inhibitor: inactive

What do the screens show for `COc1ccc(/C(O)=C/c2nc3ccccc3n(-c3ccccc3)c2=O)cc1`?
Insulin prom inh: inactive; Dynein transport: inactive; HSV augment: inactive; Autophagy HCS: active; Furin inhibitor: inactive

How did COC(=O)c1cc(F)c(-n2cncn2)c(F)c1 do in these assays?
Insulin prom inh: inactive; Dynein transport: inactive; HSV augment: inactive; Autophagy HCS: inactive; Furin inhibitor: inactive

What do the screens show for `O=Nc1c(O)n(Cc2ccc(Cl)c(Cl)c2)c2ccccc12`?
Insulin prom inh: inactive; Dynein transport: inactive; Ins promoter up: inactive; HSV augment: inactive; Autophagy HCS: inactive; Furin inhibitor: inactive

What do the screens show for `COc1ccc(OCC(=O)Nc2ccc(S(=O)(=O)Nc3cc(C)nc(C)n3)cc2)cc1`?
Dynein transport: inactive; Ins promoter up: 3.12; HSV augment: inactive; Autophagy HCS: inactive; Furin inhibitor: inactive

What do the screens show for `CC(=O)NC(Cc1ccc(C)cc1)C(=O)NC1CCN(C(=O)c2ccc([N+](=O)[O-])cc2)CC1` (stereo not given)?
Dynein transport: inactive; Ins promoter up: inactive; HSV augment: inactive; Autophagy HCS: inactive; Furin inhibitor: inactive

Results for COc1ccc(-c2nc(SCC(=O)NCc3ccco3)c(-c3ccccc3)[nH]2)cc1OC ?
Insulin prom inh: 72.4; Dynein transport: inactive; Ins promoter up: inactive; HSV augment: inactive; Autophagy HCS: inactive; Furin inhibitor: inactive

Results for O=C1NC(=Nc2ccc(F)cc2)CS1 ?
Insulin prom inh: inactive; Dynein transport: inactive; Ins promoter up: inactive; HSV augment: inactive; Autophagy HCS: active; Furin inhibitor: inactive

What do the screens show for `Oc1c(/C=C/C=C/C=Nc2ccccc2)sc(=S)n1Cc1ccccc1`?
Dynein transport: inactive; Ins promoter up: 3.27; HSV augment: inactive; Furin inhibitor: inactive

Results for COc1ccccc1NC(=O)C(C)NS(=O)(=O)c1ccc(Cl)cc1 (stereo not given) ?
Dynein transport: inactive; Ins promoter up: inactive; HSV augment: inactive; Autophagy HCS: inactive; Furin inhibitor: inactive

What do the screens show for `CCCCCCn1c(CN2CCN(CCO)CC2)nc2c1c(=O)n(C)c(=O)n2C`?
Insulin prom inh: 100.0; Dynein transport: inactive; Ins promoter up: inactive; HSV augment: inactive; Autophagy HCS: inactive; Furin inhibitor: inactive
